Assay outcomes (PubChem BioAssay)
Cneo AK release: Cryptococcus neoformans cell lysis inducers, primary screen, AK release luminescence, single concentration | C. neoformans lysis, adenylate kinase release luminescence, 4 h; normalised: neutral wells 0, clomiphene wells 100 | lysis activity, % at 15 µM | 0.2% of 360,000 active | AID 651654, 2012;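 active = mean lysis activity across replicates of at least 80%, whatever share of replicates individually reach that level; inactive = mean lysis activity below 80%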
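Test system: log-phase Cryptococcus neoformans yeast cells. Input: 5 × 10^6 yeast cells/mL. Medium: fresh YPD growth medium. Doses: single dose. Incubation: static 4 h at 37 °C with compound, 1 h detection. Measured by: luminescent adenylate kinase detection reagent. Read-out: signal increase indicating cell lysis. Benchmarks: Clomiphene.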
Env fusion inh: inhibitors of HIV-1 Env-driven cell-cell fusion, primary screen, HeLa-JRFL effector, CEM21 target cells, luciferase. inhibition, % at 12.3 µM. 1.1% of 360,000 active;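 active = mean replicate inhibition score of at least 50 and every replicate individually at or above 50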;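 also: 0% = plate neutral controls and 100% = maraviroc near 300 nM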
Ecoli rRNA inh: reduced GFP signal of wild-type E. coli, primary screen, bacterial rRNA inhibitor project, GFP/RFP fluorescence, OD600, single point; E. coli WT GFP vs humanized-ribosome RFP mutants, 24 h; active compounds read low; DMSO median 0, no signal -100; GFP signal change (wild-type ribosome), % (test concentration not listed); 1.6% of 350,000 active; AID 720706, 2013;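 active = significant combined selectivity score with lowered wild-type GFP, culture density cut under 30%, mutant RFP and density less affected; inactive = any of these conditions unmet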
ERAP1 inh: human ERAP1 aminopeptidase inhibitors, primary screen, biochemical, single point, plate reader | inhibition, % at 10.7 µM | Endoplasmic reticulum aminopeptidase 1 (Homo sapiens), Q9NZ08 | recombinant ERAP1, Leu-AMC fluorescence, 60 min | 0.15% of 340,000 active | AID 652197, 2013;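 active = mean replicate inhibition of at least 30%, or all replicates individually reaching that 30% level; inactive = mean below 30% and not every replicate reaching it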;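 also: 0% = neutral control wells and 100% = L-leucinethiol positive control wells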
FGF22 binding: binders of human FGF22 protein, primary screen, FGF22 synaptogenesis inhibitor project, biophysical, thermal shift, single point | Fibroblast growth factor 22 (Homo sapiens), Q9HCT0 | recombinant FGF22 thermal shift, SYPRO orange fluorescence; percent of sucrose octasulfate shift, DMSO zero | activity (Tm shift, normalised), % at 9.99 µM | 1.5% of 340,000 active | AID 651658, 2012;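 active = mean Tm shift, scaled 0 neutral to 100 positive control, at about 1.3% or above, every replicate too, limit read from the data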
Target sequence (Q9HCT0 whole entry, looked up): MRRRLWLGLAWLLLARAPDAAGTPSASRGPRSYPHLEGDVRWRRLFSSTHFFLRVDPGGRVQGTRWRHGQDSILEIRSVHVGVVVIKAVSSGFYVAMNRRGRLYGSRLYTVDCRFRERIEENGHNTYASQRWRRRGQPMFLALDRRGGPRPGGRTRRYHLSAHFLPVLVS
PGC1a acetyl inh: inhibitors of PGC1a acetylation signal, primary screen, cell-based, U2OS, AlphaScreen, inhibitor mode; AlphaScreen anti-acetyl-lysine; with virally co-expressed GCN5 acetyltransferase; inhibition, % at 15.6 µM; 0.17% of 350,000 active;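 active = every replicate shows inhibition of at least 40%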;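 also: 0% = neutral control wells and 100% = positive control wells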
Starred values were filed as active, the others as inactive; nt = no result given; ! = not confirmed by another sample; [ ] = dose if it differs, or a comment. This is a sample that favours compounds with a hit; in the whole collection about 3.5% have one here.

SMILES | Cneo AK release | Env fusion inh | Ecoli rRNA inh | ERAP1 inh | FGF22 binding | PGC1a acetyl inh
NS(=O)(=O)c1cccc(NC(=O)COC(=O)c2ccccc2C(=O)c2ccccc2)c1 | -1 | nt | -32* | -2 | 0 | nt
CCCn1nc(C(=O)Nc2nc3ccccc3[nH]2)c2ccccc2c1=O | -1 | -25 | 6 | 0 | 43* | nt
CCN(CC)c1ccc(Nc2nc(N3CCOCC3)c3ccccc3n2)cc1 | 0 | 57* | nt | nt | nt | 10
Cc1ccc(NC(=O)c2cnn(-c3ccccc3)c2C)cc1C | -8 | -55 | 1 | 6 | 0 | nt
CCCCc1c(-c2ccccc2OC)ncn1Cc1ccc(Cl)cc1 | nt | -17 | -63 | -2 | 0 | nt
Cn1c(N)c(C(=O)COC(=O)C2CCCC2)c(=O)n(C)c1=O | nt | -5 | 5 | 5 | 43* | nt
O=C(NCCN1CCCCC1)Nc1ccc(Br)cc1 | 0 | -30 | -32* | -3 | 0 | -6
COC(=O)[C@]1(Cc2ccccc2)N[C@H](CN(C)C(=O)Nc2ccc(F)cc2)[C@@H]2C(=O)N(Cc3ccccc3)C(=O)[C@@H]21 | 1 | -50 | 2 | nt | 0 | 0
Cc1cc(C)cc(N(C(=O)C2CCCC2)C2C=CS(=O)(=O)C2)c1 (stereo unspecified) | 0 | -37 | 7 | -2 | 0 | 0
Cc1ccc2nc3c(c(C(=O)OC4CCOC4=O)c2c1)CCCC3 (stereo unspecified) | 0 | 3 | 12 | 2 | 43* | nt
CCOc1ccc(CCNC(=O)COC(=O)c2cccnc2SC)cc1OCC | nt | 2 | 5 | 2 | 0 | nt
Cc1cc(C)c2nc(NNC(=O)c3cc(=O)c4ccccc4o3)sc2c1 | 1 | -42 | -27* | nt | 0 | -8
O=C(Nc1ccc(S(=O)(=O)NC2=NCCCCC2)cc1)c1cccc(S(=O)(=O)N2CCOCC2)c1 | 2 | 11 | 0 | 5 | 0 | 14
CC(NC(=O)CN(C)S(=O)(=O)c1cnc[nH]1)c1ccccc1 (stereo unspecified) | nt | 10 | 22 | -2 | 44* | nt
Cc1cccc(NC(=O)C(C)Sc2nc3ccccc3c(=O)n2CCCN2CCOCC2)c1 (stereo unspecified) | -2 | nt | -5 | -5 | 0 | 27
CCOc1ccc(N(CC(=O)NCCSCc2ccc(Cl)cc2)S(C)(=O)=O)cc1 | 2 | 80* | 2 | -1 | 0 | -11
C/C(=N/NS(=O)(=O)c1ccc(Cl)cc1)c1cccc(NC(=O)c2ccc(Cl)cc2Cl)c1 | -1 | nt | nt | nt | nt | 10
COc1ccc(NC(=O)CSc2ccc(-c3ccccn3)nn2)cc1OC | 1 | nt | 15 | -1 | 43* | nt
Cc1nc(-c2ccccc2O)n(S(=O)(=O)N(C)C)n1 | -3 | -58 | nt | nt | nt | 11
COCC#Cc1cnc2c(c1)C(=O)N([C@@H](C)CO)C[C@@H](C)[C@@H](CN(C)C(=O)C1CC1)O2 | 87* | -17[16.7 µM] | 4 | 2 | 0 | -4
CCN(CC)S(=O)(=O)c1cc(NS(=O)(=O)c2cccc(Cl)c2Cl)ccc1C | -6 | 1 | -38* | 1 | 0 | nt
Cc1ccc2cc3c(N)c(C(=O)N4CCOCC4)sc3nc2c1 | nt | -272 | nt | nt | nt | 1
Cc1ccc(C(=O)CC(=O)c2ccccc2)cc1 | -1 | -76 | -6 | 2 | 0 | nt
CC(C)=C1C2CCC1C(C(=O)NCc1ccccc1)C2C(=O)O (stereo unspecified) | -1 | 67* | nt | nt | nt | -17
Cc1ccc(COC(=O)CCc2nc3ccccc3c(=O)[nH]2)cc1 | nt | 11 | nt | nt | nt | nt
SMILES | Cneo AK release | Env fusion inh | Ecoli rRNA inh | ERAP1 inh | FGF22 binding | PGC1a acetyl inh
Cc1c[nH]c2ccccc12 | 1 | nt | nt | nt | nt | nt
Cn1cc(/C=C/c2cc[n+](C)cc2)c2cc(Cl)ccc21 | 0 | 32 | 60 | 13 | 0 | -6
COc1ccc(C(=O)COC(=O)c2ccc(OC)c(OC)c2)cc1OC | 0 | nt | 0 | 3 | nt | 8
O=C1c2ccccc2C(c2nnnn2Cc2ccccc2)N1Cc1ccc(F)cc1 (stereo unspecified) | nt | 26 | -13 | nt | 0 | nt
O=C1c2ccccc2C(c2nnnn2Cc2ccccc2)N1Cc1ccc2c(c1)OCO2 (stereo unspecified) | nt | 41 | -27* | -6 | 0 | nt
CCN(CC)C(=O)COc1c(-c2ccco2)oc2ccccc2c1=O | 2 | -2 | 11 | -1 | 0 | nt
CC1C(=O)N(Cc2cn(CCC3OCCCO3)nn2)CCS(=O)(=O)N1Cc1ccc(-c2ccc(Cl)c(Cl)c2)cc1 (stereo unspecified) | 5 | 64* | nt | 2 | -1 | -4
Cc1ccc(S(=O)(=O)N(C)C[C@H]2Oc3ccc(NS(=O)(=O)c4ccc(F)cc4)cc3CC(=O)N([C@H](C)CO)C[C@@H]2C)cc1 | -3 | 15[16.7 µM] | -2 | 0 | 0 | 10
COc1ccc(S(=O)(=O)N(Cc2cccnc2)Cc2cc3ccccc3[nH]c2=O)cc1 | -1 | 3 | -29* | 0 | 0 | 6
CC(C)NC(=O)N1[C@H](C#N)[C@@H](c2ccc(-c3ccc(F)cc3)cc2)[C@@H]1CO | -3 | nt | -4 | 1 | 0 | -7
COC(=O)c1c(NC(=O)CSc2ccccc2N)sc(C)c1C | 0 | -14 | 8 | 2 | 43* | -5
Cc1ccccc1NC1=C/C(=N\S(=O)(=O)c2ccc(C(=O)O)cc2)c2ccccc2C1=O | 0 | 5 | -4 | 0 | -1 | nt
O=S(=O)(Nc1cccc(Cl)c1)c1cccc(-n2cnnn2)c1 | 1 | -13 | -32 | 4 | 44* | -5
CCC1(CC)C(=O)N(C)C(=O)NC1=NCc1ccccc1 | -3 | nt | nt | nt | nt | 6
C[C@H]1CN([C@@H](C)CO)C(=O)c2cccc(NC(=O)C3CCCCC3)c2O[C@H]1CN(C)Cc1ccc2c(c1)OCO2 | 3 | nt | 6 | 0 | 0 | 2
CCOc1ccc(N(CC(=O)Nc2ccccc2)S(C)(=O)=O)cc1 | 5 | nt | nt | nt | nt | 0
CN1CCN(C(=O)/C(=C/c2ccc(F)cc2)c2ccsc2)CC1 | nt | -10 | 5 | 0 | 43* | 1
CN(C)Cc1c(-c2ccc(Cl)cc2)nc2ccc(Cl)cn12 | nt | 2 | 7 | 0 | 43* | nt
CS(=O)(=O)c1ccc(-c2cnc3c(NC=O)cc(-c4ccsc4)cn23)cc1 | 5 | -24 | 4 | 14 | 0 | nt
COCC(=O)N(C)C[C@@H]1Oc2ncc(C#CCC3CCCC3)cc2C(=O)N([C@H](C)CO)C[C@H]1C | 87* | 3[16.7 µM] | 1 | 5 | 0 | -5
